The structures appear in SMILES notation. In brackets after ≈: the same amount, converted by molar mass.

Holding throughout (type): functional
One assay has as its system Pseudomonas aeruginosa. As to the kind of experiment: Antimicrobial activity against Pseudomonas aeruginosa after 24 hrs by broth microdilution method. The method, boiled down:
(§1)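 Broth microdilution. Bacteria were grown on Mueller-Hinton agar and diluted in Mueller-Hinton broth. Compounds were made as 1000 µg/mL stocks in 50% DMSO/H₂O and added to wells as two-fold dilutions starting at 500 µg/mL, then inoculated. Sealed plates were incubated at 37 °C for 24 h in a humid chamber. MIC was the lowest concentration with no visible turbidity.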
A general note: In broth dilution the organism is exposed to a series of concentrations in liquid medium.

For the next assay, the system named is Candida parapsilosis. Description: Antimicrobial activity against Candida parapsilosis after 48 hrs by broth microdilution method. Conditions: Lodderomyces parapsilosis. The method in brief:
(§2)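 Fungi were grown on Sabouraud dextrose agar. Inocula were prepared in Sabouraud liquid medium at 37 °C for 12 h, then diluted in RPMI-1640 with L-glutamine, MOPS-buffered at pH 7. Compounds were made as 1000 µg/mL stocks in 50% DMSO/H₂O and tested as two-fold dilutions from 500 µg/mL. Sealed plates were incubated at 37 °C for 48 h in a humid chamber. MIC was the lowest concentration without visible turbidity.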

The next assay concerns Candida albicans. As to the kind of experiment: Antimicrobial activity against Candida albicans after 48 hrs by broth microdilution method. The method, boiled down:
as §2

For the next assay, the system named is Enterococcus faecalis. Description: Antimicrobial activity against Enterococcus faecalis after 24 hrs by broth microdilution method. The method, boiled down:
as §1

Another assay concerns Priestia megaterium. Description: Antimicrobial activity against Bacillus megaterium after 24 hrs by broth microdilution method. The method, boiled down:
as §1

The subject of another assay is Staphylococcus aureus. Description: Antimicrobial activity against Staphylococcus aureus after 24 hrs by broth microdilution method. The method in brief:
as §1

For a further assay, the system named is Nannizzia gypsea. As to the kind of experiment: Antimicrobial activity against Microsporum gypseum after 48 hrs by broth microdilution method. The method, boiled down: as §2
The test system of the next assay is Klebsiella aerogenes. As to the kind of experiment: Antimicrobial activity against Enterobacter aerogenes after 24 hrs by broth microdilution method. The method, boiled down: as §1
The test system of the next assay is Escherichia coli. As to the kind of experiment: Antimicrobial activity against Escherichia coli after 24 hrs by broth microdilution method. The method, boiled down: as §1
The subject of another assay is Aspergillus flavus. Description: Antimicrobial activity against Aspergillus flavus after 48 hrs by broth microdilution method. The method, boiled down:
as §2

Turning to `Fc1ccc(Nc2c(-c3cnc4ccc(F)cc4c3)nc3sc4cc(F)ccc4n23)cc1`, the MIC worked out at 0.15 µg/mL (≈ 0.336 µM) in the assay on Pseudomonas aeruginosa; 1.14 µg/mL (≈ 2.55 µM) with Candida parapsilosis; 1.12 µg/mL (≈ 2.51 µM) against Candida albicans; 0.21 µg/mL (≈ 0.47 µM) against Enterococcus faecalis; 0.83 µg/mL (≈ 1.86 µM) with Priestia megaterium; 0.26 µg/mL (≈ 0.582 µM) against Staphylococcus aureus. For the same compound, the MIC is 1.2 µg/mL (≈ 2.69 µM) with Nannizzia gypsea, 0.34 µg/mL (≈ 0.762 µM) with Klebsiella aerogenes, 0.23 µg/mL (≈ 0.515 µM) against Escherichia coli and 1.23 µg/mL (≈ 2.76 µM) against Aspergillus flavus.
`Fc1ccc(Nc2c(-c3cnc4ccc(Br)cc4c3)nc3ccc(-c4nc5ccc(F)cc5[nH]4)cn23)cc1`: the minimum inhibitory concentration (MIC) came out at 1.35 µg/mL (≈ 2.38 µM) against Pseudomonas aeruginosa; 1.22 µg/mL (≈ 2.15 µM) against Candida parapsilosis; 1.11 µg/mL (≈ 1.96 µM) in the assay with Candida albicans; 1.47 µg/mL (≈ 2.59 µM) in the assay with Enterococcus faecalis; 2.53 µg/mL (≈ 4.46 µM) in the assay with Priestia megaterium; 1.46 µg/mL (≈ 2.57 µM) against Staphylococcus aureus. Also, the MIC was found to be 1.21 µg/mL (≈ 2.13 µM) against Nannizzia gypsea, 1.55 µg/mL (≈ 2.73 µM) against Klebsiella aerogenes, 1.34 µg/mL (≈ 2.36 µM) against Escherichia coli and 1.36 µg/mL (≈ 2.4 µM) against Aspergillus flavus.
With `Fc1ccc(Nc2c(-c3c[nH]c4ccc(Br)cc34)nc3ccc(-c4nnc(-c5ccc(F)cc5)o4)cn23)cc1`, the MIC is 0.21 µg/mL (≈ 0.36 µM) with Pseudomonas aeruginosa; 2.22 µg/mL (≈ 3.81 µM) in the assay on Candida parapsilosis; 2.54 µg/mL (≈ 4.35 µM) against Candida albicans; 0.37 µg/mL (≈ 0.634 µM) against Enterococcus faecalis; 1.97 µg/mL (≈ 3.38 µM) with Priestia megaterium; 0.31 µg/mL (≈ 0.531 µM) against Staphylococcus aureus. Besides, the MIC in the assay on Nannizzia gypsea amounted to 4.25 µg/mL (≈ 7.28 µM); in the assay with Klebsiella aerogenes it was 0.35 µg/mL (≈ 0.6 µM); in the assay with Escherichia coli, 0.11 µg/mL (≈ 0.189 µM); with Aspergillus flavus it was 3.13 µg/mL (≈ 5.37 µM).
As to `Cc1ccc(-c2cnc(-c3ccc4nc(-c5c[nH]c6ccc(Br)cc56)c(Nc5ccc(F)cc5)n4c3)[nH]2)cc1`, the MIC with Pseudomonas aeruginosa was determined as 8.28 µg/mL (≈ 14.3 µM); in the assay with Candida parapsilosis, 18.4 µg/mL (≈ 31.9 µM); against Candida albicans, 19.5 µg/mL (≈ 33.8 µM); with Enterococcus faecalis, 7.32 µg/mL (≈ 12.7 µM); against Priestia megaterium, 1.25 µg/mL (≈ 2.16 µM); in the assay with Staphylococcus aureus, 5.13 µg/mL (≈ 8.88 µM). Besides, the minimal inhibitory concentration (MIC) in the assay on Nannizzia gypsea was determined as 15.6 µg/mL (≈ 27 µM); in the assay on Klebsiella aerogenes, 6.22 µg/mL (≈ 10.8 µM); with Escherichia coli, 6.11 µg/mL (≈ 10.6 µM); with Aspergillus flavus it was 16.5 µg/mL (≈ 28.5 µM).
For `Cc1ccc(-c2nnc(-c3ccc4nc(-c5cnc6ccc(Br)cc6c5)c(Nc5ccc(F)cc5)n4c3)o2)cc1`, the MIC with Pseudomonas aeruginosa came out at 2.57 µg/mL (≈ 4.35 µM); against Candida parapsilosis, 12.2 µg/mL (≈ 20.7 µM); against Candida albicans, 12.2 µg/mL (≈ 20.7 µM); against Enterococcus faecalis, 2.32 µg/mL (≈ 3.92 µM); in the assay on Priestia megaterium, 3.15 µg/mL (≈ 5.33 µM); against Staphylococcus aureus it was 1.24 µg/mL (≈ 2.1 µM). Also, the minimal inhibitory concentration (MIC) in the assay with Nannizzia gypsea turned out to be 11.2 µg/mL (≈ 18.9 µM); against Klebsiella aerogenes it was 1.74 µg/mL (≈ 2.94 µM); against Escherichia coli, 2.43 µg/mL (≈ 4.11 µM); against Aspergillus flavus, 11.3 µg/mL (≈ 19.1 µM).
As to `Fc1ccc(Nc2c(-c3cnc4ccc(Br)cc4c3)nc3sc4cc(F)ccc4n23)cc1`, the MIC in the assay with Pseudomonas aeruginosa came out at 0.34 µg/mL (≈ 0.67 µM); in the assay on Candida parapsilosis, 1.13 µg/mL (≈ 2.23 µM); in the assay on Candida albicans it was 1.21 µg/mL (≈ 2.38 µM); against Enterococcus faecalis, 0.51 µg/mL (≈ 1.01 µM); in the assay with Priestia megaterium, 1.12 µg/mL (≈ 2.21 µM); with Staphylococcus aureus, 0.43 µg/mL (≈ 0.848 µM). The minimum inhibitory concentration (MIC) came out at 1.24 µg/mL (≈ 2.44 µM) against Nannizzia gypsea, 0.51 µg/mL (≈ 1.01 µM) against Klebsiella aerogenes, 0.35 µg/mL (≈ 0.69 µM) with Escherichia coli and 1.3 µg/mL (≈ 2.56 µM) in the assay on Aspergillus flavus.
As for `Fc1ccc(Nc2c(-c3c[nH]c4ccc(Br)cc34)nc3ccc(-c4ncc(-c5ccc(F)cc5)[nH]4)cn23)cc1`, the minimum inhibitory concentration (MIC) with Pseudomonas aeruginosa was determined as 0.52 µg/mL (≈ 0.894 µM); against Candida parapsilosis, 4.61 µg/mL (≈ 7.93 µM); in the assay with Candida albicans, 3.21 µg/mL (≈ 5.52 µM); in the assay with Enterococcus faecalis it was 1.96 µg/mL (≈ 3.37 µM); in the assay on Priestia megaterium, 1.13 µg/mL (≈ 1.94 µM); against Staphylococcus aureus it was 0.23 µg/mL (≈ 0.396 µM). The minimum inhibitory concentration (MIC) in the assay on Nannizzia gypsea was 8.12 µg/mL (≈ 14 µM); against Klebsiella aerogenes it was 0.17 µg/mL (≈ 0.292 µM); in the assay on Escherichia coli it was 0.42 µg/mL (≈ 0.722 µM); against Aspergillus flavus, 3.25 µg/mL (≈ 5.59 µM).

For orientation: MIC means the smallest concentration in the dilution series that meets the test's criterion for growth inhibition. Read a low MIC as greater potency.

Values taken from ChEMBL document CHEMBL1773057, “Design, synthesis and in vitro antimicrobial evaluation of novel Imidazo[1,2-a]pyridine and imidazo[2,1-b][1,3]benzothiazole motifs” (2011).
